Source: PubChem BioAssay (several laboratories)
In the library only some 4.8% were active in any assay of this set; here they are far more common.
PAFAH2 FP inh – PAFAH2 (human) inhibition; AID 492956; Q99487; inhibition, % at 3.39 µM; 340,000 compounds, 0.99% hits; recombinant PAFAH2, FP-rhodamine activity probe, fluorescence polarization;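 active = inhibition above the mean over all tested compounds plus 3 SD, cut at about 30% in these data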;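 note: inhibitors block probe labeling of enzyme so polarization drops; 0% = enzyme with DMSO and 100% = wells lacking PAFAH2 protein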
UCH37 DUB inh – blocks the human deubiquitinase UCH37; Q9Y5K5; purified proteasome/UCH37, Ub-AMC cleavage fluorescence; inhibition, % (test concentration not listed); 330,000 compounds, 0.33% hits; AID 588478;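 active = mean inhibition over replicate wells above about 20%, limit read from the data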;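 note: 0% = compound-free wells with enzyme and 100% = wells lacking proteasome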
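Assay system: Proteasome-bound UCH37. Buffer or medium: pH 7.4 Tris-HCl (50 mM) with ovalbumin, ATP-MgCl2, DTT. Incubation: 30 min preincubation with enzyme, 25 min cleavage at room temperature. Measured by: fluorescence, ex 355 nm, em 460 nm. Read-out basis: percent inhibition. Control set: wells without proteasome as full block, compound-free enzyme plus substrate as uninhibited.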
pPAFAH inh – pPAFAH (human) enzyme inhibition | recombinant pPAFAH, FP-rhodamine probe fluorescence polarization | Q13093 | AID 463082 | inhibition, % at 3.39 µM | 330,000 compounds, 1.5% hits;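 active = inhibition above the mean inhibition across the screen plus 3 SD, cut at about 25% in these data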;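 note: inhibitors block binding of the rhodamine activity-based probe so polarization drops; 0% = enzyme with DMSO and 100% = wells lacking pPAFAH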
Target sequence (Q13093 whole entry, looked up): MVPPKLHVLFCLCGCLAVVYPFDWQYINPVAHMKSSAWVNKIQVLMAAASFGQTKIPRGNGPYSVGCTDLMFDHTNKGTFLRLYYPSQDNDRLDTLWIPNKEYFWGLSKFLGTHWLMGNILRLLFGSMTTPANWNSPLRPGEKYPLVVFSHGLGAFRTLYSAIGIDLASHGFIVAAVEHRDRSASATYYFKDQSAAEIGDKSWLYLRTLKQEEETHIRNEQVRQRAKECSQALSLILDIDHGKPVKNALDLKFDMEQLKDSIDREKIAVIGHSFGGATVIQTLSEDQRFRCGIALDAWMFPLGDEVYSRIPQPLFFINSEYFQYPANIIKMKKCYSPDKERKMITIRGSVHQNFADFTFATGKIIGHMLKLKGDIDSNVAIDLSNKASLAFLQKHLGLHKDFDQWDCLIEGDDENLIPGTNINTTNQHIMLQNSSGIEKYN
PAFAH1B3 inh – blocks human PAF acetylhydrolase 1B catalytic subunit 3 | inhibition, % at 3.39 µM | 340,000 compounds, 0.28% hits | recombinant PAFAH1B3, FP-rhodamine probe, fluorescence polarization;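 active = inhibition above the screen-wide average of all tested compounds plus 3 SD, cut at about 25% in these data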;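 note: 0% = enzyme with DMSO only and 100% = wells lacking PAFAH1B3 protein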
Target sequence (Q15102 whole entry, looked up): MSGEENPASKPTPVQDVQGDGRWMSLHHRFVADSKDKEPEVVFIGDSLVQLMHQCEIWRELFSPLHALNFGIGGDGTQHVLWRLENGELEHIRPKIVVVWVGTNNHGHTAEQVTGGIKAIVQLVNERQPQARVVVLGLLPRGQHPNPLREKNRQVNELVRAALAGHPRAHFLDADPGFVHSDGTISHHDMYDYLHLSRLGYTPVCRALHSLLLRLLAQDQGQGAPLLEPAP
PAFAH1B2 FP inh – inhibitors of human PAFAH1B2; inhibition, % at 3.39 µM; 340,000 compounds, 1.2% hits; recombinant PAFAH1B2, FP-rhodamine activity probe, fluorescence polarization; AID 492953;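 active = inhibition above the mean of all tested compounds plus 3 SD, cut at about 24% in these data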;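 note: 0% = enzyme with DMSO and 100% = wells lacking PAFAH1B2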
GRIN3A LBD mod – NR3A (human) ligand-binding domain modulation | NR3A LBD differential scanning fluorimetry, Tm shift; 0% = protein alone, 100% = glycine-bound protein | Tm shift relative to glycine control, % at 25 µM | 340,000 compounds, 2.5% hits | AID 1259313;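 active = melting temperature shift of at least 10% of the positive control shift, at one fixed dose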
UCH37 reconfirm – reconfirmed inhibitor of human deubiquitinase UCH37 | shares compounds with UCH37 DUB inh | Proteasome-bound UCH37, Ub-AMC cleavage fluorescence | inhibition, % at 20 µM | 480 compounds, 27% hits;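 active = average inhibition over replicates above about 50%, so the earlier screening hit is confirmed, limit read from the data; inactive = the rest, counted as false positives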;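 note: based on cleavage rate fitted by regression over a 30 min kinetic read; 0% = proteasome plus Ub-AMC and 100% = Ub-AMC without proteasome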
* marks the source's active call; other numbers are inactive results; . = no result given.

SMILES | PAFAH2 FP inh | UCH37 DUB inh | pPAFAH inh | PAFAH1B3 inh | PAFAH1B2 FP inh | GRIN3A LBD mod | UCH37 reconfirm
CN(C)c1ccc(/C=C/c2ccc3ccccc3[n+]2C)cc1 | -29 | 25* | -5 | -21 | -9 | -3 | 30
CC(=NNC(=O)CN1CCN(S(=O)(=O)c2ccc(C)cc2)CC1)c1ccncc1 | . | 1 | . | . | . | . | .
C[C@@H]1CC[C@H](O)C=CC(=O)O[C@H](C)CC[C@H](O)C=CC(=O)O1 | . | 2 | . | . | . | . | .
NC(=S)NN=Cc1ccc(-c2cc(Cl)c(Cl)cc2Cl)o1 | . | -19 | . | . | . | . | .
Cc1cc2ccccc2c(=O)n1CC(=O)NCCC1=CCCCC1 | 6 | 55* | 2 | 5 | 3 | 0 | 67*
O=C(O)c1ccc(S(=O)(=O)/N=C2\C=C(Nc3ccccc3F)C(=O)c3ccccc32)cc1 | 72* | 93* | 19 | 61* | 58* | 4 | 99*
O=C1C=C(Nc2ccccc2O)c2ccccc2C1=O | -13 | 81* | 19 | 3 | -9 | -1 | 85*
O=C(COC(=O)c1ccc([N+](=O)[O-])s1)Nc1ccc(F)cc1 | 52* | 67* | 12 | 34* | 10 | 0 | 77*
O=C1C(Nc2ccccc2)=CC(=NS(=O)(=O)c2cccs2)c2ccccc21 | . | 78* | . | . | . | . | 34
Cc1ccc(C(=O)ON=Cc2ccc(N3CCCCC3)c([N+](=O)[O-])c2)cc1 | . | 40* | . | . | . | . | -2
CCOc1ccc(CCNC(=O)COC(=O)c2cc([N+](=O)[O-])ccc2N2CCOCC2)cc1OCC | 5 | 12 | -5 | 7 | 3 | -1 | .
O=c1[nH]c(=S)[nH]c2c1C(c1ccc(Br)cc1)c1c([nH]c(=S)[nH]c1=O)O2 | 55* | 27* | 27* | 21 | -4 | 8 | 38
CCC(=O)N(C1=C(NC)C(=O)c2ccccc2C1=O)C(C)C | -3 | 33* | 6 | 15 | 2 | -1 | 42
CC(=O)N(N=C1Sc2ccccc2C1=O)c1ccccc1C | . | 83* | . | . | . | . | 62*
O=C(C[n+]1cccc(C(=O)NN=Cc2cccc([N+](=O)[O-])c2)c1)c1ccccc1 | . | 5 | . | . | . | . | .
COc1cccc(C=NNC(=O)CNC(=O)c2ccco2)c1O | . | 4 | . | . | . | . | .
CCOc1ccc(S(=O)(=O)N=C(c2ccccc2)N(C)C)cc1 | . | -1 | . | . | . | . | .
CCOC(=O)c1c(-c2ccccc2)csc1NC(=O)CCN1C(=O)c2ccccc2C1=O | -7 | -1 | 4 | -3 | 4 | 0 | .
CC(=NNC(=O)CCCCCNC(=O)c1ccccc1)c1ccccc1O | . | -2 | . | . | . | . | .
CCOc1cccc(C=NNC(=S)Nc2ccccc2[N+](=O)[O-])c1O | . | 49* | . | . | . | . | 14
COc1ccccc1NS(=O)(=O)c1cc([N+](=O)[O-])ccc1NN=Cc1c(C)[nH]c2ccccc12 | . | 6 | . | . | . | . | .
O=C(NN=C1CC2C=CCC12)c1cccs1 (centres undefined) | . | 4 | . | . | . | . | .
C/C(C=NN1CCN(c2ccccc2)CC1)=C\c1ccco1 | . | 2 | . | . | . | . | .
Cc1nc2ccccc2c(=O)n1N=Cc1cc(Br)ccc1O | . | 3 | . | . | . | . | .
CCN1C(=O)/C(=C/C=C2/CCCN2C)OC1=S | 6 | 29* | 5 | -2 | 0 | -3 | 36
SMILES | PAFAH2 FP inh | UCH37 DUB inh | pPAFAH inh | PAFAH1B3 inh | PAFAH1B2 FP inh | GRIN3A LBD mod | UCH37 reconfirm
CCOc1cccc(-c2c(C(=O)NN=Cc3ccc(C)s3)nnn2-c2nonc2N)c1 | . | 3 | . | . | . | . | .
C/C(C=NNC(=O)c1cccc([N+](=O)[O-])c1)=C\c1ccccc1 | . | 4 | . | . | . | . | .
CCOc1cccc(C=NNc2nc(N3CCCC3)nc(N3CCCC3)n2)c1O | . | 7 | . | . | . | . | .
O=S(=O)(Nc1cc(Sc2ncn[nH]2)c(O)c2ccccc12)c1ccccc1 | . | 38* | . | . | . | -1 | 70*
O=C(NC(=S)Nc1ccc(Oc2ccc(Cl)cc2)cc1)c1ccccc1 | -3 | 47* | -3 | -7 | -1 | -5 | 6
CCCCCc1ccc(-c2cn(Cc3ccc(C)cc3)nn2)cc1 | -3 | 35* | 1 | 4 | -3 | -3 | 2
O=C(NN=Cc1ccccn1)c1cccc(S(=O)(=O)N2CCCC2)c1 | . | 2 | . | . | . | . | .
O=C(O)CCCN1C(=O)/C(=C\c2ccc(-c3nc4ccccc4s3)o2)SC1=S | 41* | 39* | 30* | 25 | 13 | 0 | 44
CC1(c2ccccc2Cl)NC(=O)N(CC(=O)NCCC2=CCCCC2)C1=O (centres undefined) | 1 | 34* | 4 | 2 | 2 | 2 | 56*
Cc1ccc(/C=C/C(=O)NC(=S)Nc2ccccc2C(=O)NC2CCCCC2)cc1 | 5 | 3 | 0 | 8 | 4 | 1 | .
O=C(NN=Cc1ccc(F)cc1)c1ccccc1 | . | 0 | . | . | . | . | .
CN(C)/C=C/C1=C([N+](=O)[O-])C(c2cccc([N+](=O)[O-])c2)NC(=O)N1 (centres undefined) | 10 | 27* | 14 | 9 | 4 | -1 | 21
Cc1ccc2nc(C)c(C(=O)NN=Cc3cccs3)n2c1 | . | 10 | . | . | . | . | .
O=C(Nc1ccc([N+](=O)[O-])cc1)N1CCCCCC1 | -2 | 5 | 1 | 3 | -1 | 0 | .
COc1ccc(NC(=O)C2CCCCN2N)cc1OC (centres undefined) | -4 | 29* | 7 | -5 | 0 | 5 | 46
CC(=NNc1ccccc1)c1cc2ccccc2oc1=O | . | 3 | . | . | . | . | .
CC(=NNC(=O)c1ccn(C)n1)c1cccc(NC(=O)c2ccc(C)s2)c1 | . | -1 | . | . | . | . | .
COc1cccc(C(=O)N2CCN(C(=O)COc3ccc4ccccc4c3)CC2)c1 | 2 | -1 | -3 | 11 | 6 | 0 | .
CCOc1ccccc1NC(=O)CSc1c(C)n[nH]c1C | -1 | 36* | 5 | 2 | 2 | 0 | 8
O=C1C2C3c4ccccc4C(c4ccccc43)C2C(=O)N1N=Cc1cccc(O)c1 (centres undefined) | . | 2 | . | . | . | . | .
CC(C)[n+]1ccn(C2=C([O-])c3ccccc3C(=O)/C2=N\S(=O)(=O)c2ccccc2)c1 | 2 | 39* | 3 | 17 | 12 | 1 | 23
COc1ccc(N2C(=O)[C@@H]3[C@H](C2=O)[C@H]2c4ccccc4C=CN2[C@@H]3C(C)=O)cc1 | -5 | 37* | 1 | 17 | 3 | -1 | -2
